Activity calls are given as the source filed them. The calls are words filed in the database; no cut-off is given here.
Tests used:
[1] = tested on: Homo sapiens; experiment: Decrease in plasma aldosterone level in po dosed human administered as bid measured over 24 hrs; assay type: functional, organism-based
Method in brief: (§1)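 Healthy male and female volunteers, 18-63 years, restricted sodium/potassium diet; double-blind randomized placebo-controlled, oral 30, 60, 100 or 200 mg bid (drug:placebo 5:2).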

[2] = tested on: Cynomolgus monkey; experiment: Decrease in ACTH-stimulated plasma cortisol level of chair-trained chronically cannulated cynomolgus monkey model at 0.03 to 3 mg/kg, po compound administered followed by ACTH challenge for 24 hrs by LC/MS/MS analysis; assay type: functional, organism-based; conditions: Macaca fascicularis
Method in brief: (§2)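 Conscious chair-trained, chronically cannulated male cynomolgus monkeys; vascular access port via Huber needle. Baseline blood (heparin) before dosing; methylcellulose suspension po at 0.03, 0.1, 0.3 or 3 mg/kg (n=3/dose) or vehicle (n=6, same animals). ACTH(1–24) 3000 ng/kg iv 3 h post-dose; sampling 0.125–1 h post-ACTH, up to 8 h, and 23.5 and 24 h. Aldosterone and cortisol by RIA; drug by LC/MS/MS (LLOQ 0.26 nmol/L, lower values set to zero).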

[3] = AUC (0 to 24 hrs) in continuous angiotensin 2 infusion Sprague-Dawley rat model at 3 mg/kg, po; assay type: ADME, organism-based; set-up: time < 24 hr, dose 3 mg/kg, route oral; conditions: in vivo
Method in brief: (§3)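 Male Sprague Dawley rats, 200–300 g. IV: 0.3 mg/1 mL/kg (free base) slow injection via jugular vein, n=2. Oral gavage at 1 mg/5 mL/kg or 3 mg/5 mL/kg in solution, n=3. Jugular catheter blood at 5 min (iv only), 0.25–8 h into EDTA; plasma after protein precipitation with acetonitrile containing internal standard, HPLC-MS; noncompartmental parameters.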

[4] = tested on: Homo sapiens; experiment: Dose normalized Cmax in healthy human at 60 mg/kg, po bid; assay type: ADME, organism-based; conditions: in vivo
Method in brief: (§4)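 Double-blind, randomized, placebo-controlled study in healthy male and female volunteers aged 18-63 on a restricted sodium/potassium diet. Oral bid doses of 30, 60, 100 or 200 mg, drug:placebo 5:2. N per dose 10–17. AUCtau, Cmax and median Tmax reported; dose-normalized values are AUCtau/dose and Cmax/dose.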

[5] = tested on: Homo sapiens; experiment: Decrease in urinary aldosterone excretion in po dosed human administered as bid measured over 24 hrs; assay type: functional, organism-based; conditions: Urine; method in brief: as §1
[6] = tested on: Homo sapiens; experiment: Dose normalized AUCtau in healthy human at 30 mg/kg, po bid; assay type: ADME, organism-based; conditions: in vivo; method in brief: as §4
[7] = Tmax in healthy human at 30 mg/kg, po bid; assay type: ADME, organism-based; conditions: in vivo; method in brief: as §4
[8] = tested on: Plasma; experiment: Drug uptake in plasma of po dosed chair-trained chronically cannulated cynomolgus monkey model compound administered followed by ACTH challenge for 3 hrs measured up to 8 hrs post challenge by LC/MS/MS analysis; assay type: ADME, organism-based, Macaca fascicularis; conditions: in vivo; method in brief: as §2
[9] = tested on: Homo sapiens; experiment: Toxicity in human assessed as decrease in urinary cortisol level at 30 to 200 mg/kg, po bid measured over 24 hrs; assay type: organism-based, Urine; conditions: in vivo, in the assay text read “30 to 200 mg” for “30 to 200 mg/kg”; method in brief: as §1
[10] = tested on: Homo sapiens; experiment: Dose normalized Cmax in healthy human at 30 mg/kg, po bid; assay type: ADME, organism-based; conditions: in vivo; method in brief: as §4
[11] = Oral bioavailability in continuous angiotensin 2 infusion Sprague-Dawley rat model at 3 mg/kg; assay type: ADME, organism-based; conditions: in vivo; method in brief: as §3

Q: For `CCS(=O)(=O)NCc1cncc(-c2c(C#N)c3ccc(Cl)cc3n2C)c1`, which Activity [1] is on record?
A: Dose-dependent effect

Q: What about the Activity [2] of the same compound?
A: inactive

Q: What about the AUC(0-t) at 24 h [3] of the same compound?
A: 5.79 µM·h

Q: What about the Cmax/dose [4] of the same compound?
A: 2.8 ng/mL

Q: What about the Activity [5] of the same compound?
A: Dose-dependent effect

Q: And the AUC/dose [6]?
A: 25.6 ng·h/mL/mg

Q: And the Tmax [7]?
A: 4 h

Q: What about the Drug uptake [8] of the same compound?
A: Dose-dependent effect

Q: And the Activity [9]?
A: Non-toxic

Q: What about the Cmax/dose [10] of the same compound?
A: 3.9 ng/mL

Q: What about the bioavailability [11] of the same compound?
A: 84%

Source: ChEMBL document CHEMBL3745671, “Discovery of N-[5-(6-Chloro-3-cyano-1-methyl-1H-indol-2-yl)-pyridin-3-ylmethyl]-ethanesulfonamide, a Cortisol-Sparing CYP11B2 Inhibitor that Lowers Aldosterone in Human Subjects” (J Med Chem, 2015)
